Active and inactive are the calls of the source. The calls are words filed in the database; no cut-off is given here.
Experiments:
A-431 [1] = assay: Growth inhibition of human A431 cells at 10 ug/mL after 3 days by MTT assay relative to control; type: functional; conditions: A-431, 72 h, read-out: GI
Method in brief: (§1)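 Lines resuspended in culture medium: L-1210 at 1.5 × 10⁴ cells/well, SW-948 and A-431 at 2.5 × 10⁴ cells/well. Preparations added over […], cisplatin reference at the same concentrations. 3-day incubation, proliferation by MTT; mean OD of quadruplicate wells ±SE, expressed as percentage inhibition.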

PBMC [2] = assay: Inhibition of LPS-induced TNFalpha production in human PBMC at 5 ug/mL after overnight incubation relative to DMSO-treated control; type: functional
Method in brief: (§2)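 Single-donor venous blood diluted 10× in RPMI-1640, 1 mL aliquots, stimulated with LPS (E. coli O111:B4). Compounds added at […]; corresponding DMSO dilutions as controls. Overnight incubation, supernatants frozen at −20 °C, TNF-α measured by biological assay; percentage inhibition versus DMSO control.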

A-431 [3] = assay: Growth inhibition of human A431 cells at 10 to 50 ug/mL after 3 days by MTT assay; type: functional, cell-based; method in brief: as §1
PBMC [4] = assay: Inhibition of LPS-induced TNFalpha production in human PBMC at 25 ug/mL after overnight incubation relative to DMSO-treated control; type: functional; method in brief: as §2
SW948 [5] = assay: Growth inhibition of human SW948 cells at 10 ug/mL after 3 days by MTT assay relative to control; type: functional; conditions: SW948, 72 h, read-out: GI; method in brief: as §1
SW948 [6] = assay: Growth inhibition of human SW948 cells at 5 ug/mL after 3 days by MTT assay relative to control; type: functional; conditions: SW948, 72 h, read-out: GI; method in brief: as §1
PBMC [7] = assay: Cytotoxicity against human PBMC cells at 10 ug/mL after 24 hrs by MTT assay relative to DMSO-treated control; type: cell-based
Method in brief: (§3)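 Ficoll-isolated PBMC ([…]) in supplemented RPMI-1640, 2 × 10⁵/well, cultured 24 h with the preparations at the indicated concentrations; compounds dissolved in DMSO (10 mg/mL stock) and diluted in medium.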

L1210 [8] = assay: Growth inhibition of mouse L1210 cells at 10 ug/mL after 3 days by MTT assay relative to control; type: functional; conditions: L1210, 72 h, read-out: GI; method in brief: as §1
PBMC [9] = assay: Antiproliferative activity against PHA-stimulated human PBMC at 10 ug/mL after 4 days by MTT assay relative to DMSO-treated control; type: functional
Method in brief: (§4)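 PBMC from one donor's heparinized blood, Ficoll gradient isolated, in RPMI-1640 with 10% FCS; 2 × 10⁵ cells/well. PHA added at […]; compounds from DMSO stock (10 mg/mL) diluted in medium; matching DMSO dilutions as control. Four-day culture, proliferation read by MTT colorimetry; percentage inhibition versus control.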

PBMC [10] = assay: Cytotoxicity against human PBMC cells at 50 ug/mL after 24 hrs by MTT assay relative to DMSO-treated control; type: cell-based; method in brief: as §3
PBMC [11] = assay: Antiproliferative activity against PHA-stimulated human PBMC at 50 ug/mL after 4 days by MTT assay relative to DMSO-treated control; type: functional; method in brief: as §4
L1210 [12] = assay: Growth inhibition of mouse L1210 cells at 10 to 50 ug/mL after 3 days by MTT assay; type: functional, cell-based; method in brief: as §1
SW948 [13] = assay: Growth inhibition of human SW948 cells at 10 to 50 ug/mL after 3 days by MTT assay; type: functional, cell-based; method in brief: as §1

In the case of `O=C(NCCCl)NCCCN1c2ccc(Cl)cc2Sc2cc3ccccc3nc21`, the inhibition of growth at 10 µg/mL (A-431 [1]) is reported as 91.8%, the inhibition at 5 µg/mL (PBMC [2]) is reported as 9.2% and the “growth inhibition (GI)” value (A-431 [3]) is reported as “Active”. For the same molecule, the inhibition at 25 µg/mL (PBMC [4]) was 72.1%, the inhibition of growth at 10 µg/mL (SW948 [5]) was 91.8% and the inhibition of growth at 5 µg/mL (SW948 [6]) was 96%. It also gave an Activity (PBMC [7]) of 15.9%, an inhibition of growth at 10 µg/mL (L1210 [8]) of 91.8% and an Activity (PBMC [9]) of 98.6%. For the same molecule, the Activity (PBMC [10]) was 89.5%, the Activity (PBMC [11]) was 100% and the “growth inhibition (GI)” value (L1210 [12]) was “Active”. The “growth inhibition (GI)” value (SW948 [13]) was “Active”.

With `CC(=O)NCCCCN1c2ccc(Cl)cc2Sc2cc3ccccc3nc21` the inhibition of growth at 10 µg/mL (A-431 [1]) was 91.8%, the inhibition at 5 µg/mL (PBMC [2]) was 13.2% and the “growth inhibition (GI)” value (A-431 [3]) was “Active”. The inhibition at 25 µg/mL (PBMC [4]) was 53.4%, the inhibition of growth at 10 µg/mL (SW948 [5]) was 91.8% and the Activity (PBMC [7]) was “Non-toxic”. The inhibition of growth at 10 µg/mL (L1210 [8]) was 91.8%, the Activity (PBMC [9]) was 71.2% and the Activity (PBMC [10]) was “Non-toxic”. For the same molecule, the Activity (PBMC [11]) was 92.6%, the “growth inhibition (GI)” value (L1210 [12]) was “Active” and the “growth inhibition (GI)” value (SW948 [13]) was “Active”.

In the case of `CSc1ccc2c(c1)Sc1cc3ccccc3nc1N2CCCCNC(=O)NCCCl`, the inhibition of growth at 10 µg/mL (A-431 [1]) is reported as 91.8%, the inhibition at 5 µg/mL (PBMC [2]) is reported as 73.3% and the “growth inhibition (GI)” value (A-431 [3]) is reported as “Active”. It also gave an inhibition at 25 µg/mL (PBMC [4]) of 47.5%, an inhibition of growth at 10 µg/mL (SW948 [5]) of 91.8% and an inhibition of growth at 5 µg/mL (SW948 [6]) of 96%. It also gave an Activity (PBMC [7]) of 4.2%, an inhibition of growth at 10 µg/mL (L1210 [8]) of 91.8% and an Activity (PBMC [9]) of 94.8%. The Activity (PBMC [10]) was 95.1%, the Activity (PBMC [11]) was 92.7% and the “growth inhibition (GI)” value (L1210 [12]) was “Active”. The “growth inhibition (GI)” value (SW948 [13]) was “Active”.

With `Cc1ccc(S(=O)(=O)NCCCCN2c3ccc(Cl)cc3Sc3cc4ccccc4nc32)cc1` the inhibition at 5 µg/mL (PBMC [2]) was 20.7%, the inhibition at 25 µg/mL (PBMC [4]) was -12.7% and the Activity (PBMC [7]) was “Non-toxic”. The Activity (PBMC [9]) was 13.2%, the Activity (PBMC [10]) was “Non-toxic” and the Activity (PBMC [11]) was 19.8%.

For `CS(=O)(=O)NCCCN1c2ccccc2Sc2cc3ccccc3nc21`, the inhibition at 5 µg/mL (PBMC [2]) was 8.1%, the inhibition at 25 µg/mL (PBMC [4]) was 60.6% and the Activity (PBMC [7]) was “Non-toxic”. For the same molecule, the Activity (PBMC [9]) was 36.6%, the Activity (PBMC [10]) was “Non-toxic” and the Activity (PBMC [11]) was 74.6%.

`Cc1ccc(S(=O)(=O)NCCCN2c3ccccc3Sc3cc4ccccc4nc32)cc1` was tested, and the inhibition at 5 µg/mL (PBMC [2]) was 3.8%, the inhibition at 25 µg/mL (PBMC [4]) was 15.6% and the Activity (PBMC [7]) was “Non-toxic”. The Activity (PBMC [9]) was 6.6%, the Activity (PBMC [10]) was “Non-toxic” and the Activity (PBMC [11]) was -0.8%.

For `CCOC(=O)NCCCN1c2ccc(Cl)cc2Sc2cc3ccccc3nc21`, the inhibition at 5 µg/mL (PBMC [2]) was 10.3%, the inhibition at 25 µg/mL (PBMC [4]) was 31.7% and the Activity (PBMC [7]) was “Non-toxic”. For the same molecule, the Activity (PBMC [9]) was 45%, the Activity (PBMC [10]) was “Non-toxic” and the Activity (PBMC [11]) was 60.4%.

In the case of `CS(=O)(=O)NCCCCN1c2ccccc2Sc2cc3ccccc3nc21`, the inhibition at 5 µg/mL (PBMC [2]) is reported as 14%, the inhibition at 25 µg/mL (PBMC [4]) is reported as 42.3% and the Activity (PBMC [7]) is reported as “Non-toxic”. The Activity (PBMC [9]) was 42.3%, the Activity (PBMC [10]) was “Non-toxic” and the Activity (PBMC [11]) was 94.3%.

In the case of `Clc1cccc2c1Sc1cc3ccccc3nc1N2`, the inhibition at 5 µg/mL (PBMC [2]) is reported as 17%, the inhibition at 25 µg/mL (PBMC [4]) is reported as 4.6% and the Activity (PBMC [7]) is reported as “Non-toxic”. For the same molecule, the Activity (PBMC [9]) was 10.7%, the Activity (PBMC [10]) was 13% and the Activity (PBMC [11]) was 10.8%.

Source: ChEMBL document CHEMBL2375308, “Synthesis and selected immunological properties of substituted quino[3,2-b]benzo[1,4]thiazines” (Eur J Med Chem, 2013)
